Results reported in ChEMBL document CHEMBL5724801, “EUbOPEN Chemogenomics Library - Multiplex” (2024).
Values joined by “and” are separate entries in the source; they are usually repeats but may differ in a detail not shown here. Equal entries are not always repeated.

Tested on: U2OS
Assay: Multiplex assay against U2OS
Assay type: toxicity, cell-based
Conditions: human
Procedure, shortened: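 Tubulin, mitochondrial-mass and membrane-permeability phenotypes are per cents of healthy-nucleus cells. Cells were gated by CellPathfinder machine learning into Hoechst high-intensity objects or normal cells, normal cells into healthy, pyknosed or fragmented nuclei, and pyknosed cells into mitotic or apoptotic. Before that, live cells stained at seeding with Hoechst33342, BioTracker Green Microtubule Cytoskeleton Dye, MitoTracker Red and Annexin V Alexa Fluor 680 were imaged on a CQ1 microscope at 37°C and 5% CO2 after compound addition.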

[1] = 12 h, 1 µM, compound concentration 1 uM
[2] = 12 h, 10 µM, compound concentration 10 uM
[3] = 24 h, 1 µM, compound concentration 1 uM
[4] = 24 h, 10 µM, compound concentration 10 uM
[5] = 48 h, 1 µM, compound concentration 1 uM
[6] = 48 h, 10 µM, compound concentration 10 uM

Q: What does the source list for `COc1cc(N2CCN(C)CC2)ccc1Nc1nccc(-c2cn(C)c3cnccc23)n1`?
A: Population Apoptotic (%) [1]: 42.42% and 21.43%; Population Fragmented Nuclei (%) [1]: 1.36% and 2.74%; Population Healthy Nuclei (%) [1]: 89.7% and 78.08%; Population Hoechst High Intensity Objects (%) [1]: 0.27% and 0%; Population Membrane Permeable-Phenotype (%) [1]: 5.14% and 14.04%; Population Mitotic Cells (%) [1]: 57.58% and 78.57%; Population Normal (%) [1]: 99.73% and 100%; Population Pyknosed Nuclei (%) [1]: 8.94% and 19.18%; Population Tubulin-Different-Phenotype (%) [1]: 5.14% and 4.39%; Total Cell Count [1]: 370 and 146; Population Apoptotic (%) [2]: 48.67% and 23.94%; Population Fragmented Nuclei (%) [2]: 6.32% and 4.8%; Population Healthy Nuclei (%) [2]: 61.21% and 38.4%; Population Hoechst High Intensity Objects (%) [2]: 0%; Population Membrane Permeable-Phenotype (%) [2]: 33.33% and 66.67%; Population Mitotic Cells (%) [2]: 51.33% and 76.06%; Population Normal (%) [2]: 100%; Population Pyknosed Nuclei (%) [2]: 32.47% and 56.8%; Population Tubulin-Different-Phenotype (%) [2]: 60.56% and 58.33%; Total Cell Count [2]: 348 and 125; Population Apoptotic (%) [3]: 46.67% and 20.69%; Population Fragmented Nuclei (%) [3]: 0.88% and 3.53%; Population Healthy Nuclei (%) [3]: 89.18% and 79.41%; Population Hoechst High Intensity Objects (%) [3]: 0%; Population Membrane Permeable-Phenotype (%) [3]: 3.96% and 9.63%; Population Mitotic Cells (%) [3]: 53.33% and 79.31%; Population Normal (%) [3]: 100%; Population Pyknosed Nuclei (%) [3]: 9.93% and 17.06%; Population Tubulin-Different-Phenotype (%) [3]: 3.71% and 5.19%; Total Cell Count [3]: 453 and 170; Population Apoptotic (%) [4]: 79.82% and 63.75%; Population Fragmented Nuclei (%) [4]: 10.27% and 17.39%; Population Healthy Nuclei (%) [4]: 55.29% and 24.64%; Population Hoechst High Intensity Objects (%) [4]: 0%; Population Membrane Permeable-Phenotype (%) [4]: 25.68% and 44.12%; Population Mitotic Cells (%) [4]: 20.18% and 36.25%; Population Normal (%) [4]: 100%; Population Pyknosed Nuclei (%) [4]: 34.44% and 57.97%; Population Tubulin-Different-Phenotype (%) [4]: 53.55% and 44.12%; Total Cell Count [4]: 331 and 138; Population Apoptotic (%) [5]: 46.51% and 48.94%; Population Fragmented Nuclei (%) [5]: 1.87% and 5.31%; Population Healthy Nuclei (%) [5]: 87.42% and 75.51%; Population Hoechst High Intensity Objects (%) [5]: 0%; Population Membrane Permeable-Phenotype (%) [5]: 1.42% and 4.86%; Population Mitotic Cells (%) [5]: 53.49% and 51.06%; Population Normal (%) [5]: 100%; Population Pyknosed Nuclei (%) [5]: 10.71% and 19.18%; Population Tubulin-Different-Phenotype (%) [5]: 2.14% and 3.78%; Population Apoptotic (%) [6]: 82.73% and 95.65%; Population Fragmented Nuclei (%) [6]: 15.62% and 15.79%; Population Hoechst High Intensity Objects (%) [6]: 0%; Population Membrane Permeable-Phenotype (%) [6]: 15.15% and 25%; Population Normal (%) [6]: 100%; Population Pyknosed Nuclei (%) [6]: 30.14% and 69.17%; Population Tubulin-Different-Phenotype (%) [6]: 53.54% and 40%; Total Cell Count [6]: 365 and 133

Q: For `O=C(O)C(F)(F)F.O=C1NC(=O)/C(=C/c2c[nH]c(=O)c(-c3ccc(N4CCNCC4)nc3)c2)S1`, which “Population Apoptotic (%)” value [1] is on record?
A: 42.86% and 38.46%

Q: And the “Population Fragmented Nuclei (%)” value [1]?
A: 1.89% and 1.93%

Q: What about the “Population Healthy Nuclei (%)” value [1] of the same compound?
A: 92.45% and 85.51%

Q: And the “Population Hoechst High Intensity Objects (%)” value [1]?
A: 0%

Q: And the “Population Membrane Permeable-Phenotype (%)” value [1]?
A: 0.29% and 4.52%

Q: And the “Population Mitochondria Different-Phenotype (%)” value [1]?
A: 0.29% and 6.21%

Q: What about the “Population Mitotic Cells (%)” value [1] of the same compound?
A: 57.14% and 61.54%

Q: And the “Population Normal (%)” value [1]?
A: 100%

Q: And the “Population Pyknosed Nuclei (%)” value [1]?
A: 5.66% and 12.56%

Q: And the “Population Tubulin-Different-Phenotype (%)” value [1]?
A: 0.58% and 2.82%

Q: And the “Total Cell Count” value [1]?
A: 371 and 207

Q: And the “Population Apoptotic (%)” value [2]?
A: 25% and 60%

Q: And the “Population Fragmented Nuclei (%)” value [2]?
A: 1.57% and 2.75%

Q: What about the “Population Healthy Nuclei (%)” value [2] of the same compound?
A: 90.03% and 86.26%

Q: And the “Population Hoechst High Intensity Objects (%)” value [2]?
A: 0%

Q: What about the “Population Membrane Permeable-Phenotype (%)” value [2] of the same compound?
A: 2.62% and 4.46%

Q: And the “Population Mitochondria Different-Phenotype (%)” value [2]?
A: 0.29% and 5.73%

Q: What about the “Population Mitotic Cells (%)” value [2] of the same compound?
A: 75% and 40%

Q: What about the “Population Normal (%)” value [2] of the same compound?
A: 100%

Q: What about the “Population Pyknosed Nuclei (%)” value [2] of the same compound?
A: 8.4% and 10.99%

Q: What about the “Population Tubulin-Different-Phenotype (%)” value [2] of the same compound?
A: 1.17% and 1.27%

Q: And the “Total Cell Count” value [2]?
A: 381 and 182

Q: And the “Population Apoptotic (%)” value [3]?
A: 38.46% and 27.27%

Q: And the “Population Fragmented Nuclei (%)” value [3]?
A: 0.79% and 0.38%

Q: And the “Population Healthy Nuclei (%)” value [3]?
A: 94.08% and 86.92%

Q: What about the “Population Hoechst High Intensity Objects (%)” value [3] of the same compound?
A: 0%

Q: What about the “Population Membrane Permeable-Phenotype (%)” value [3] of the same compound?
A: 0.42% and 3.98%

Q: And the “Population Mitochondria Different-Phenotype (%)” value [3]?
A: 0.21% and 3.98%

Q: And the “Population Mitotic Cells (%)” value [3]?
A: 61.54% and 72.73%

Q: And the “Population Normal (%)” value [3]?
A: 100%

Q: What about the “Population Pyknosed Nuclei (%)” value [3] of the same compound?
A: 5.13% and 12.69%

Q: What about the “Population Tubulin-Different-Phenotype (%)” value [3] of the same compound?
A: 0.42% and 1.33%

Q: And the “Total Cell Count” value [3]?
A: 507 and 260

Q: And the “Population Apoptotic (%)” value [4]?
A: 40.62% and 57.89%

Q: And the “Population Fragmented Nuclei (%)” value [4]?
A: 2.9% and 4.85%

Q: What about the “Population Healthy Nuclei (%)” value [4] of the same compound?
A: 90.91% and 86.78%

Q: And the “Population Hoechst High Intensity Objects (%)” value [4]?
A: 0%

Q: And the “Population Membrane Permeable-Phenotype (%)” value [4]?
A: 3.19% and 4.06%

Q: And the “Population Mitochondria Different-Phenotype (%)” value [4]?
A: 0.21% and 4.57%

Q: What about the “Population Mitotic Cells (%)” value [4] of the same compound?
A: 59.38% and 42.11%

Q: And the “Population Normal (%)” value [4]?
A: 100%

Q: What about the “Population Pyknosed Nuclei (%)” value [4] of the same compound?
A: 6.19% and 8.37%

Q: And the “Population Tubulin-Different-Phenotype (%)” value [4]?
A: 1.49% and 0.51%

Q: What about the “Total Cell Count” value [4] of the same compound?
A: 517 and 227

Q: And the “Population Apoptotic (%)” value [5]?
A: 51.47% and 41.86%

Q: And the “Population Fragmented Nuclei (%)” value [5]?
A: 2% and 1.49%

Q: And the “Population Healthy Nuclei (%)” value [5]?
A: 90.84% and 89.38%

Q: What about the “Population Hoechst High Intensity Objects (%)” value [5] of the same compound?
A: 0%

Q: And the “Population Membrane Permeable-Phenotype (%)” value [5]?
A: 0.93% and 3.09%

Q: And the “Population Mitochondria Different-Phenotype (%)” value [5]?
A: 0.12% and 2.14%

Q: What about the “Population Mitotic Cells (%)” value [5] of the same compound?
A: 48.53% and 58.14%

Q: What about the “Population Normal (%)” value [5] of the same compound?
A: 100%

Q: And the “Population Pyknosed Nuclei (%)” value [5]?
A: 7.16% and 9.13%

Q: And the “Population Tubulin-Different-Phenotype (%)” value [5]?
A: 1.04% and 1.66%

Q: What about the “Total Cell Count” value [5] of the same compound?
A: 950 and 471

Q: And the “Population Apoptotic (%)” value [6]?
A: 38.82% and 45.95%

Q: And the “Population Fragmented Nuclei (%)” value [6]?
A: 2.93% and 2.98%

Q: What about the “Population Healthy Nuclei (%)” value [6] of the same compound?
A: 88.48% and 87.84%

Q: And the “Population Hoechst High Intensity Objects (%)” value [6]?
A: 0.1% and 0%

Q: And the “Population Membrane Permeable-Phenotype (%)” value [6]?
A: 1.48% and 3.39%

Q: What about the “Population Mitochondria Different-Phenotype (%)” value [6] of the same compound?
A: 0% and 1.98%

Q: What about the “Population Mitotic Cells (%)” value [6] of the same compound?
A: 61.18% and 54.05%

Q: What about the “Population Normal (%)” value [6] of the same compound?
A: 99.9% and 100%

Q: What about the “Population Pyknosed Nuclei (%)” value [6] of the same compound?
A: 8.59% and 9.18%

Q: What about the “Population Tubulin-Different-Phenotype (%)” value [6] of the same compound?
A: 0.68% and 1.69%

Q: What about the “Total Cell Count” value [6] of the same compound?
A: 991 and 403
